Assay results: ChEMBL document CHEMBL3272191, “Aporphines. 14 Dopaminergic and antinociceptive activity of aporphine derivatives. Synthesis of 10-hydroxyaporphines and 10-hydroxy-N-n-propylnoraporphine” (1976)
The source made the active and inactive calls.

Tests used:
Rattus norvegicus [1] = assay: Central dopaminergic activity in 6-OH-DA-lesioned specific pathogen-free Sprague-Dawley rat assessed as induction of rotational behavior measured as total time at 0.01 mg/kg, ip; type: functional; settings: route intraperitoneal
Method in brief: (§1)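 Drugs were given ip, mostly to one group of four rats, with an extra group of four in some runs. Doses were 3 days or more apart over several months. Read-outs were total turning time (min), peak activity, overall mean activity and total activity, given as means ± SEM.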

Rattus norvegicus [2] = assay: Central dopaminergic activity in 6-OH-DA-lesioned specific pathogen-free Sprague-Dawley rat assessed as induction of rotational behavior measured as total time at 0.025 mg/kg, ip; type: functional; settings: route intraperitoneal; method in brief: as §1
Rattus norvegicus [3] = assay: Central dopaminergic activity in 6-OH-DA-lesioned specific pathogen-free Sprague-Dawley rat assessed as induction of rotational behavior measured as total time at 0.05 mg/kg, ip; type: functional; settings: route intraperitoneal; method in brief: as §1
Rattus norvegicus [4] = assay: Central dopaminergic activity in 6-OH-DA-lesioned specific pathogen-free Sprague-Dawley rat assessed as induction of rotational behavior measured as total time at 0.5 mg/kg, ip; type: functional; settings: route intraperitoneal; method in brief: as §1
Rattus norvegicus [5] = assay: Central dopaminergic activity in 6-OH-DA-lesioned specific pathogen-free Sprague-Dawley rat assessed as induction of rotational behavior measured as total time at 1 mg/kg, ip; type: functional; settings: route intraperitoneal; method in brief: as §1
Rattus norvegicus [6] = assay: Central dopaminergic activity in 6-OH-DA-lesioned specific pathogen-free Sprague-Dawley rat assessed as induction of rotational behavior measured as total time at 2 mg/kg, ip; type: functional; settings: route intraperitoneal; method in brief: as §1
Rattus norvegicus [7] = assay: Central dopaminergic activity in 6-OH-DA-lesioned ip dosed specific pathogen-free Sprague-Dawley rat assessed as induction of rotational behavior; type: functional, organism-based; method in brief: as §1
Mus musculus [8] = assay: Antinociceptive activity in albino CD-1 mouse at 0.1 to 10 mg/kg, ip after 60 mins by tail-flick method; type: functional, organism-based
Method in brief: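 Male albino CD-1 mice (18–24 g) were used in groups of ten. Compounds were suspended in 0.5% methylcellulose and given ip. Light was focused on the ventral tail and set for a 2–4 s baseline flick; mice outside that range were excluded. The control was the mean of two readings 30 min apart. Latencies were read every 30 min for 2 h, with a 10 s cutoff. Read-out was %MPE = [(Tr − Tc)/(10 − Tc)] × 100, taken at time of peak effect.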

Mus musculus [9] = assay: Antinociceptive activity in naloxone hydrochloride-pretreated albino CD-1 mouse at 0.1 to 10 mg/kg, ip after 60 mins by tail-flick method; type: functional, organism-based
Rattus norvegicus [10] = assay: Central dopaminergic activity in 6-OH-DA-lesioned specific pathogen-free Sprague-Dawley rat assessed as induction of rotational behavior measured as total time at 0.25 mg/kg, ip; type: functional; settings: route intraperitoneal; method in brief: as §1
Rattus norvegicus [11] = assay: Central dopaminergic activity in 6-OH-DA-lesioned specific pathogen-free Sprague-Dawley rat assessed as induction of rotational behavior measured as total time at 2.5 mg/kg, ip; type: functional; settings: route intraperitoneal; method in brief: as §1
Mus musculus [12] = assay: Antinociceptive activity in naloxone hydrochloride-pretreated albino CD-1 mouse at 0.1 to 10 mg/kg, ip after 10 mins by tail-flick method; type: functional, organism-based
Rattus norvegicus [13] = assay: Central dopaminergic activity in 6-OH-DA-lesioned specific pathogen-free Sprague-Dawley rat assessed as induction of rotational behavior measured as total time at 0.1 mg/kg, ip; type: functional; settings: route intraperitoneal; method in brief: as §1
Rattus norvegicus [14] = assay: Central dopaminergic activity in 6-OH-DA-lesioned specific pathogen-free Sprague-Dawley rat assessed as induction of rotational behavior measured as total time at 0.005 mg/kg, ip; type: functional; settings: route intraperitoneal; method in brief: as §1
Mus musculus [15] = assay: Antinociceptive activity in albino CD-1 mouse at 0.1 to 10 mg/kg, ip after 10 mins by tail-flick method; type: functional, organism-based
Rattus norvegicus [16] = assay: Central dopaminergic activity in 6-OH-DA-lesioned specific pathogen-free Sprague-Dawley rat assessed as induction of rotational behavior measured as total time at 5 mg/kg, ip; type: functional; settings: route intraperitoneal; method in brief: as §1
Rattus norvegicus [17] = assay: Central dopaminergic activity in 6-OH-DA-lesioned specific pathogen-free Sprague-Dawley rat assessed as induction of rotational behavior measured as total time at 15 mg/kg, ip; type: functional; settings: route intraperitoneal
Method in brief: (§2)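 Rotational behavior in unilaterally 6-OHDA-lesioned rats, ascending DA pathway. Drug given ip, mostly to one group of four rats, plus a second group of four for some doses. Injections at least 3 days apart over several months. Reported as mean total turning time (min), peak, overall and total activity, means ± SEM.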

Rattus norvegicus [18] = assay: Central dopaminergic activity in 6-OH-DA-lesioned specific pathogen-free Sprague-Dawley rat assessed as induction of rotational behavior measured as total time at 25 mg/kg, ip; type: functional; settings: route intraperitoneal; method in brief: as §2
Mus musculus [19] = assay: Antinociceptive activity in albino CD-1 mouse at 1 to 10 mg/kg, ip up to 2 hrs by tail-flick method; type: functional, organism-based
Method in brief: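 Male albino CD-1 mice (18–24 g), ten per group, dosed ip as suspension in 0.5% methylcellulose. Radiant light on ventral tail, adjusted for baseline 2–4 sec; animals outside excluded. Two control latencies 30 min apart averaged; post-dose latencies every 30 min over 2 hr, 10-sec cutoff. %MPE = [(Tr − Tc)/(10 − Tc)] × 100, read at peak-effect time.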

Structure (SMILES): CN1CCc2cccc3c2[C@H]1Cc1ccc(O)c(O)c1-3 [APOMORPHINE]
- Time (Rattus norvegicus [1]): 33 min
- Time (Rattus norvegicus [2]): 55 min
- Time (Rattus norvegicus [3]): 63 min
- Time (Rattus norvegicus [4]): 144 min
- Time (Rattus norvegicus [5]): 153 min
- Time (Rattus norvegicus [6]): 238 min
- Activity (Rattus norvegicus [7]): Active
- Activity (Mus musculus [8]): inactive
- Activity (Mus musculus [9]): Active

Structure (SMILES): CCCN1CCc2cccc3c2C1Cc1ccc(O)cc1-3 (racemic)
- Time (Rattus norvegicus [4]): 105 min
- Time (Rattus norvegicus [5]): 177 min
- Time (Rattus norvegicus [10]): 0 min
- Time (Rattus norvegicus [11]): 174 min
- Activity (Rattus norvegicus [7]): Active
- Activity (Mus musculus [8]): Active
- Activity (Mus musculus [9]): Active

Structure (SMILES): CCCN1CCc2cccc3c2[C@H]1Cc1ccc(O)c(O)c1-3 (racemic) [R-N-PROPYLNORAPOMORPHINE]
- Activity (Mus musculus [12]): Active
- Time (Rattus norvegicus [1]): 200 min
- Time (Rattus norvegicus [2]): 185 min
- Time (Rattus norvegicus [3]): 305 min
- Time (Rattus norvegicus [13]): 360 min
- Time (Rattus norvegicus [14]): 205 min
- Activity (Rattus norvegicus [7]): Active
- Activity (Mus musculus [15]): Active

Structure (SMILES): CN1CC[C@]23c4c5ccc(O)c4O[C@H]2[C@@H](O)C=C[C@H]3[C@H]1C5
- Activity (Mus musculus [8]): Active
- Activity (Mus musculus [9]): inactive

Structure (SMILES): CCCN1CCc2cccc3c2C1Cc1cccc(O)c1-3 (racemic)
- Time (Rattus norvegicus [1]): 0 min
- Time (Rattus norvegicus [3]): 195 min
- Time (Rattus norvegicus [5]): 725 min
- Time (Rattus norvegicus [10]): 580 min
- Time (Rattus norvegicus [13]): 200 min
- Activity (Rattus norvegicus [7]): Active

Structure (SMILES): COc1ccc2c(c1O)-c1cccc3c1[C@@H](C2)N(C)CC3 [APOCIDEINE]
- Time (Rattus norvegicus [16]): 200 min
- Time (Rattus norvegicus [5]): 40 min

Structure (SMILES): N[C@@H](Cc1ccc(O)c(O)c1)C(=O)O [LEVODOPA]
- Time (Rattus norvegicus [16]): 35 min
- Time (Rattus norvegicus [17]): 90 min
- Time (Rattus norvegicus [18]): 127 min
- Activity (Mus musculus [19]): inactive
